According to ChEMBL document CHEMBL5230171, “Expanding the structure-activity relationships of alkynyl diphenylurea scaffold as promising antibacterial agents” (RSC Med Chem, 2023):
In brackets after ≈: the same amount, converted by molar mass. Activity calls are given as the source filed them.

Legend:
Staphylococcus aureus [1] = assay: Antibacterial activity against methicillin resistant Staphylococcus aureus 119 assessed as inhibition of bacterial growth incubated for 18 to 20 hrs by CLSI protocol based broth microdilution method; assay type: functional; settings: time 18-20 hrs
In short: (§1)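 Broth microdilution against staphylococcal clinical isolates. Each strain was prepared as a 0.5 McFarland suspension and diluted in cation-adjusted Mueller Hinton broth to ~5 × 10^5 CFU mL−1. Serial dilutions of test agents in DMSO stock were incubated with the bacteria, and the MIC was recorded.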

Staphylococcus aureus [2] = assay: Antibacterial activity against methicillin resistant Staphylococcus aureus 385 assessed as inhibition of bacterial growth incubated for 18 to 20 hrs by CLSI protocol based broth microdilution method; assay type: functional; settings: time 18-20 hrs; in short: as §1
Enterococcus faecalis = assay: Antibacterial activity against Enterococcus faecalis 51299 assessed as inhibition of bacterial growth incubated for 18 to 20 hrs by CLSI protocol based broth microdilution method; assay type: functional; settings: time 18-20 hrs
In short: (§2)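 Enterococci and L. monocytogenes were diluted from a 0.5 McFarland suspension in TSB. They were incubated with serial dilutions of test agent in broth microdilution, and the MIC was recorded.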

Enterococcus faecium = assay: Antibacterial activity against Enterococcus faecium 700221 assessed as inhibition of bacterial growth incubated for 18 to 20 hrs by CLSI protocol based broth microdilution method; assay type: functional; settings: time 18-20 hrs; in short: as §2
Staphylococcus aureus [3] = assay: Antibacterial activity against methicillin resistant Staphylococcus aureus 385 assessed as inhibition of bacterial growth at 0.5 ug/ml incubated for 18 to 20 hrs by CLSI protocol based broth microdilution method; assay type: functional, organism-based; settings: dose 0.5 µg/ml, time 18-20 hrs
Staphylococcus aureus [4] = assay: Antibacterial activity against vancomycin resistant Staphylococcus aureus 10 assessed as inhibition of bacterial growth at 0.5 ug/ml incubated for 18 to 20 hrs by CLSI protocol based broth microdilution method; assay type: functional, organism-based; settings: dose 0.5 µg/ml, time 18-20 hrs
Vero = assay: Cytotoxicity against African green monkey Vero cells assessed as reduction in cell viability at 64 ug/ml incubated for 24 hrs by MTS assay; assay type: toxicity, cell-based; settings: chlorocebus sabaeus, dose 64 µg/ml
In short: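 Vero or HaCaT cells were exposed to 32, 64 and 128 μg mL−1 compound in triplicate for 24 h at 37 °C, 5% CO2, with a DMSO control. MTS was then added for 4 h and OD490 read. Analysis used two-way ANOVA with Dunnett's post hoc test (p < 0.05).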

[5] = Hemolytic activity in rabbit erythrocytes at 16 ug/ml incubated for 30 mins by absorbance based assay; assay type: toxicity, cell-based, Oryctolagus cuniculus, Erythrocyte; settings: at 16 µg/mL, read-out: Activity
In short: (§3)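 Rabbit erythrocytes were washed three times in PBS pH 7.4 and adjusted to A540 0.8. They were mixed 1:1 with compound (final 16, 32, 64 μg mL−1) for 30 min at 37 °C. After centrifugation at 13 000 × g for 5 min, supernatant A540 was read as % of 1% Triton X-100 complete hemolysis. PBS served as negative control. Each concentration was run twice.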

[6] = Hemolytic activity in rabbit erythrocytes at 32 to 64 ug/ml incubated for 30 mins by absorbance based assay; assay type: toxicity, cell-based, Oryctolagus cuniculus; settings: erythrocyte, 0.5 h, dose 32-64 µg/ml; in short: as §3
Staphylococcus aureus [7] = assay: Induction of drug resistance in methicillin resistant Staphylococcus aureus NRS384 USA300 assessed as change in MIC measured after 4 passages by broth microdilution method; assay type: functional, organism-based
In short: (§4)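 Multi-step resistance in MRSA USA300 over 14 consecutive passages, with rifampicin as the control antibiotic. The MIC was determined by broth microdilution at each passage. Resistance was defined as a greater than four-fold rise over the initial MIC.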

Staphylococcus aureus [8] = assay: Induction of drug resistance in methicillin resistant Staphylococcus aureus NRS384 USA300 assessed as fold change in MIC measured from passage 5 to 14 by broth microdilution method; assay type: functional; in short: as §4
Staphylococcus aureus [9] = assay: (§5) Antibacterial activity against methicillin resistant Staphylococcus aureus NRS384 USA300 infected in Balb/c mouse model of skin infection assessed as healing administered topically twice daily for three consecutive days from day 4 to 6 and measured 24 hrs post last dose; assay type: functional, organism-based; settings: route top, time 4.0 day
In short: (§6)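 Mice were anesthetized with 2,2,2-tribromoethanol and injected subcutaneously with 100 μL containing 2 × 10^9 CFU MRSA USA300 in 0.5% HPMC in saline. Topical treatment used a petroleum jelly vehicle, with a fusidic acid positive control. Lesions were photographed 24 h after the last dose. A ~1.5 cm2 skin patch (homogenized in 1 mL saline) and the spleen (in 0.5 mL) were serially diluted and plated on MSA at 37 °C overnight for CFU.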

Staphylococcus aureus [10] = assay: as §5, with “reduction in bacterial burden in spleen” for “healing”; assay type: functional; settings: route top; time 4 day; in short: as §6

Compound `C/C(=N\NC(=N)N)c1ccc(NC(=O)Nc2ccc(C#Cc3ccccc3)cc2)cc1` has an MIC (Staphylococcus aureus [1]) of 0.5 mg/L (≈ 1.22 µM), an MIC (Staphylococcus aureus [2]) of 0.5 mg/L (≈ 1.22 µM) and an MIC (Enterococcus faecalis) of 0.5 mg/L (≈ 1.22 µM). The MIC (Enterococcus faecium) was 0.5 mg/L (≈ 1.22 µM), the Activity (Staphylococcus aureus [3]) was “Active” and the Activity (Staphylococcus aureus [4]) was “Active”. The Activity (Vero) was “Non-Toxic”, the hemolysis at 0.5 h, 16 ug/ml [5] was 2% and the Activity [6] was “Toxic”. For the same compound, the Activity (Staphylococcus aureus [7]) was “inactive”, the “fold change (FC)” value (Staphylococcus aureus [8]) was 1 and the Activity (Staphylococcus aureus [9]) was “Active”. For the same compound, the Activity (Staphylococcus aureus [10]) was >1 log10CFU/ml.
